Residue numbers refer to the chain shown, from its start. pEC50, pIC50, pKi: −log10 of the molar value. Activity calls are given as the source filed them. The calls are words filed in the database; no cut-off is given here.
Key:
[1] = molecular target: T1, Muscarinic acetylcholine receptor M1 (Rattus norvegicus) (UniProt P08482); test: (§1) Antagonist activity at rat muscarinic M1 receptor expressed in CHO cells assessed as inhibition of Ach-induced calcium response; format: functional, cell-based
T1 sequence (whole entry): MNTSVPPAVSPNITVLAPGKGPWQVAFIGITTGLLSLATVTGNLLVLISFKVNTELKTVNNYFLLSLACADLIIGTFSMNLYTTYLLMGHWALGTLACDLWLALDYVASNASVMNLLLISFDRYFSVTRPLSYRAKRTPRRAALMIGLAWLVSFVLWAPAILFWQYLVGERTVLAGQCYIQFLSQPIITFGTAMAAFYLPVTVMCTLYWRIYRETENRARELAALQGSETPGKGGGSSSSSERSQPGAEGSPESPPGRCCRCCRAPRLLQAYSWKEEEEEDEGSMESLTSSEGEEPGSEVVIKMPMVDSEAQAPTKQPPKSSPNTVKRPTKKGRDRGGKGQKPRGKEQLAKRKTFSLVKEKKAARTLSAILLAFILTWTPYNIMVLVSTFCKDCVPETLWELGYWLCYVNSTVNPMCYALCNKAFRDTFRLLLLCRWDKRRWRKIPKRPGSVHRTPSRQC

[2] = molecular target: T2, Muscarinic acetylcholine receptor M1 (Rattus norvegicus, UniProt P08482); test: as §1; format: functional, cell-based; conditions: for IC50: read-out: pIC50 (converted); for pIC50: read-out: IC50
T2 sequence (P08482 whole entry): T1 sequence (whole entry)

[3] = molecular target: T3, Muscarinic acetylcholine receptor M5 (Rattus norvegicus, UniProt P08911); test: (§2) Antagonist activity at rat muscarinic M5 receptor expressed in CHO cells assessed as inhibition of Ach-induced calcium response; format: functional, cell-based; conditions: for pIC50: read-out: IC50
T3 sequence (P08911 whole entry): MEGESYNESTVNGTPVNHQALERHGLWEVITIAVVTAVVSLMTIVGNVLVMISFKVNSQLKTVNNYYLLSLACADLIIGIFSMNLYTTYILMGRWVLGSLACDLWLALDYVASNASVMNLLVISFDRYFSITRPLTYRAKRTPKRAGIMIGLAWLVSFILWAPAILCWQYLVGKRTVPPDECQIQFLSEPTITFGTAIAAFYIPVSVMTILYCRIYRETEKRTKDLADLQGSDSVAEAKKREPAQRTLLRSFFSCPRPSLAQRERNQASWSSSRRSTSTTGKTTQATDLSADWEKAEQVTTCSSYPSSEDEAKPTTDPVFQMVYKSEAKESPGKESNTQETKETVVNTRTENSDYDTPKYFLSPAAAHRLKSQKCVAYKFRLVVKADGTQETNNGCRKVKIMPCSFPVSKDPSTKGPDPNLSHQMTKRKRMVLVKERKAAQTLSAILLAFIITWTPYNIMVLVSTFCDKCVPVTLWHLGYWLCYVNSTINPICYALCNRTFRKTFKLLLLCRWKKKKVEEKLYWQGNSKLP

[4] = molecular target: T4, Muscarinic acetylcholine receptor M4 (Rattus norvegicus, UniProt P08485); test: (§3) Antagonist activity at rat muscarinic M4 receptor expressed in CHO cells assessed as inhibition of Ach-induced calcium response; format: functional, cell-based
T4 sequence (P08485 whole entry): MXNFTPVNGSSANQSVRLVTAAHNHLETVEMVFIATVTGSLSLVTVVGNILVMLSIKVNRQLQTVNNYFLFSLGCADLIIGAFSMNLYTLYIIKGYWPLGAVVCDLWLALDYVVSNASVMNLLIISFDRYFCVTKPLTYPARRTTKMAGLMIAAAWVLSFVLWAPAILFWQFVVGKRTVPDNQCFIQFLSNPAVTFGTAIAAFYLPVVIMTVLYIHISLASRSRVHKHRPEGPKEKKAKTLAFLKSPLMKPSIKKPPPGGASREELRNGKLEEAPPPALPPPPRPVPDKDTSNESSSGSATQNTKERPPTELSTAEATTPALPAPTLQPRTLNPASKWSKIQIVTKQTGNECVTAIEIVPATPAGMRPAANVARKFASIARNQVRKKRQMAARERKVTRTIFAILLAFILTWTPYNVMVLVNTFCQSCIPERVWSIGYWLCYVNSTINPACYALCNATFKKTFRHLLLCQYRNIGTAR

[5] = molecular target: T5, Muscarinic acetylcholine receptor M3 (Rattus norvegicus, UniProt P08483); test: (§4) Antagonist activity at rat muscarinic M3 receptor expressed in CHO cells assessed as inhibition of Ach-induced calcium response; format: functional, cell-based; conditions: for pIC50: read-out: IC50
T5 sequence (P08483 whole entry): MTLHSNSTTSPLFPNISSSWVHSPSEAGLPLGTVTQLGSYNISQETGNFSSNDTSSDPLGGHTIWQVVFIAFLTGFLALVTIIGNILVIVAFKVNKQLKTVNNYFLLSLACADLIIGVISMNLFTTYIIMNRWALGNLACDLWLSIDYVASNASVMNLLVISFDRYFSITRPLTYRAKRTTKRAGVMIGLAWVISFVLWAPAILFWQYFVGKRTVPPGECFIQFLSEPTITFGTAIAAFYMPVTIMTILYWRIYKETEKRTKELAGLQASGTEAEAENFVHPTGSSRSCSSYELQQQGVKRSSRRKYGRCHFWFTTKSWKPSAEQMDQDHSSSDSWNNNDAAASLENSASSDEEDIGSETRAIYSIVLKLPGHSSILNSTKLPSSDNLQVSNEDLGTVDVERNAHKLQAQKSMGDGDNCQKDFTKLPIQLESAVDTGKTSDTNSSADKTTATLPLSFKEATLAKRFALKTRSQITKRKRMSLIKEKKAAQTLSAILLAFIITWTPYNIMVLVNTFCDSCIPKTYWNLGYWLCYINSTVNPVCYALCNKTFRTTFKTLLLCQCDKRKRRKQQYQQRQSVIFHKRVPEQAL

[6] = molecular target: T6, Muscarinic acetylcholine receptor M2 (Rattus norvegicus, UniProt P10980); test: (§5) Antagonist activity at rat muscarinic M2 receptor expressed in CHO cells assessed as inhibition of Ach-induced calcium response; format: functional, cell-based; conditions: for IC50: read-out: pIC50 (converted); for pIC50: read-out: IC50
T6 sequence (P10980 whole entry): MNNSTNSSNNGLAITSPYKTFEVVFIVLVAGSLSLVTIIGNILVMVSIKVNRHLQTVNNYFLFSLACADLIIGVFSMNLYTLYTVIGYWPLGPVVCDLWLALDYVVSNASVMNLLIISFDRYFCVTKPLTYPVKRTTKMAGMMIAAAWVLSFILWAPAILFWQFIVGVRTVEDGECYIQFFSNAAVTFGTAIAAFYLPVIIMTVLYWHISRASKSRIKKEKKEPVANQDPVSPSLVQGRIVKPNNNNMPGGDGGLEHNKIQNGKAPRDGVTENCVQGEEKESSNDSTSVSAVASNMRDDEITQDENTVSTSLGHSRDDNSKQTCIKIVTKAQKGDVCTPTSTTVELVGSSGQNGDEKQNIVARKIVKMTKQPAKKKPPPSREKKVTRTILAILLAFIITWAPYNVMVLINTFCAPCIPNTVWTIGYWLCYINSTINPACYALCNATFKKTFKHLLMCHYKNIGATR

[7] = molecular target: T7, Muscarinic acetylcholine receptor M5 (Homo sapiens, UniProt P08912); test: (§6) Antagonist activity at human muscarinic M5 receptor expressed in CHO cells assessed as inhibition of Ach-induced calcium response; format: functional, cell-based
T7 sequence (P08912 whole entry): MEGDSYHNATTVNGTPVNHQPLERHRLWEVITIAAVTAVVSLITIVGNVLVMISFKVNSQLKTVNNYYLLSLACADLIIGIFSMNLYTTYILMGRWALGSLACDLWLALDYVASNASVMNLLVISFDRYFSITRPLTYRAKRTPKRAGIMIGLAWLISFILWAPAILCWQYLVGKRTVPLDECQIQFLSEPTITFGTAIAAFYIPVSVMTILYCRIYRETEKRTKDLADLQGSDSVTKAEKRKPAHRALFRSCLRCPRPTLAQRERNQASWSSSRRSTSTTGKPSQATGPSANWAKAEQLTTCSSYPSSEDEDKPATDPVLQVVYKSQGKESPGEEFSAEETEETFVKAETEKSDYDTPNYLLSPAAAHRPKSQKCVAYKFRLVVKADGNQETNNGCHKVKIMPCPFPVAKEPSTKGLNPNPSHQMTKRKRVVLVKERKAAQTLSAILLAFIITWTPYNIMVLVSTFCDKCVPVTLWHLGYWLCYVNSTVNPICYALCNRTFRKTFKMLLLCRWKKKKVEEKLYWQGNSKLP

[8] = molecular target: T8, Muscarinic acetylcholine receptor M2 (Homo sapiens, UniProt P08172); test: (§7) Antagonist activity at human muscarinic M2 receptor expressed in CHO cells assessed as inhibition of Ach-induced calcium response; format: functional, cell-based
T8 sequence (P08172 whole entry): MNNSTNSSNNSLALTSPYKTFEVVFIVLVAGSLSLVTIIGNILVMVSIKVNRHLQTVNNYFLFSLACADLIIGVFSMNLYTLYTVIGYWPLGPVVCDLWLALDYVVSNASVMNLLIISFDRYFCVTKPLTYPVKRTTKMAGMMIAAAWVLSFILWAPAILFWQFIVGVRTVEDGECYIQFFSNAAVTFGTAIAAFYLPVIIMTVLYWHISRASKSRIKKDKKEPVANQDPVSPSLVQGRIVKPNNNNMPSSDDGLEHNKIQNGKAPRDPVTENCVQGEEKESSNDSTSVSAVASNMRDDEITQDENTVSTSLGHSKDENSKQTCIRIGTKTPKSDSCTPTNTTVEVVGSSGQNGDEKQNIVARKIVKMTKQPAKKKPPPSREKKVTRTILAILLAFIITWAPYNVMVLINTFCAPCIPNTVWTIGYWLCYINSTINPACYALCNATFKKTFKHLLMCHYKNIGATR

[9] = molecular target: T7, Muscarinic acetylcholine receptor M5; test: Partial agonist activity at human muscarinic M5 receptor expressed in CHO cells calcium response; format: functional, cell-based
[10] = molecular target: T8, Muscarinic acetylcholine receptor M2; test: Partial agonist activity at human muscarinic M2 receptor expressed in CHO cells calcium response; format: functional, cell-based
[11] = molecular target: T5, Muscarinic acetylcholine receptor M3; test: Partial agonist activity at rat muscarinic M3 receptor expressed in CHO cells calcium response; format: functional, cell-based
Outline: (§8)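 Run in agonist mode as concentration-response curves on rat M1–M5 receptors. EC50 and pEC50 were taken from the curves. Efficacy was expressed as a percentage of the maximal acetylcholine response.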

[12] = molecular target: T6, Muscarinic acetylcholine receptor M2; test: Partial agonist activity at rat muscarinic M2 receptor expressed in CHO cells calcium response; format: functional, cell-based; outline: as §8
[13] = molecular target: T1, Muscarinic acetylcholine receptor M1 (Rattus norvegicus); test: Partial agonist activity at rat muscarinic M1 receptor expressed in CHO cells calcium response relative to acetylcholine; format: functional, cell-based; outline: as §8
[14] = molecular target: T2, Muscarinic acetylcholine receptor M1; test: (§9) Partial agonist activity at rat muscarinic M1 receptor expressed in CHO cells calcium response; format: functional, cell-based; outline: as §8
[15] = molecular target: T1, Muscarinic acetylcholine receptor M1 (Rattus norvegicus); test: Orthosteric antagonist activity at rat muscarinic M1 receptor expressed in CHO cells using [3HNMS] at 50 uM by dissociation kinetic studies; format: cell-based
[16] = molecular target: T2, Muscarinic acetylcholine receptor M1; test: Displacement of [3H]NMS from rat muscarinic M1 receptor expressed in CHO cells after 3 hrs; format: cell-based
[17] = molecular target: T9, Muscarinic acetylcholine receptor M1 (Homo sapiens) (UniProt P11229); test: Antagonist activity at human muscarinic M1 receptor expressed in CHO cells assessed as inhibition of acetylcholine-induced calcium response; format: functional, cell-based
T9 sequence (whole entry): T1 sequence (whole entry) with V5A, S254T, S309P, K320R, G337A, V413I

[18] = molecular target: T10, Muscarinic acetylcholine receptor M5 (Homo sapiens) (UniProt P08912); test: as §6; format: functional, cell-based
T10 sequence (whole entry): T7 sequence (P08912 whole entry)

[19] = molecular target: T11, Muscarinic acetylcholine receptor M2 (Homo sapiens) (UniProt P08172); test: as §7; format: functional, cell-based
T11 sequence (whole entry): T8 sequence (P08172 whole entry)

[20] = molecular target: T1, Muscarinic acetylcholine receptor M1 (Rattus norvegicus); test: as §9; format: functional, cell-based; outline: as §8
[21] = molecular target: T12, Muscarinic acetylcholine receptor M5 (Rattus norvegicus) (UniProt P08911); test: as §2; format: functional, cell-based
T12 sequence (whole entry): T3 sequence (P08911 whole entry)

[22] = molecular target: T13, Muscarinic acetylcholine receptor M4 (Rattus norvegicus) (UniProt P08485); test: as §3; format: functional, cell-based
T13 sequence (whole entry): T4 sequence (P08485 whole entry)

[23] = molecular target: Muscarinic acetylcholine receptor M3 (Rattus norvegicus) (UniProt P08483); test: as §4; format: functional, cell-based
Muscarinic acetylcholine receptor M3 (Rattus norvegicus), sequence (P08483 whole entry, looked up): as the sequence (P08483 whole entry) above

[24] = molecular target: T14, Muscarinic acetylcholine receptor M2 (Rattus norvegicus) (UniProt P10980); test: as §5; format: functional, cell-based
T14 sequence (whole entry): T6 sequence (P10980 whole entry)

In the case of `CCOC(=O)N1CCC(N2CCC[C@@H](NC(=O)c3ccc(C(F)(F)F)nc3)C2)CC1`, the Imax [1] was 2.7%, the IC50 [2] was 3.16 µM and the pIC50 [3] was < 5.00. The pIC50 [4] was < 5.00, the pIC50 [5] was < 5.00 and the IC50 [6] was 1.07 µM.

For `Cc1ccccc1CN1CCC(N2CCC(n3c(=O)[nH]c4ccccc43)CC2)CC1`, the pIC50 [7] was 5.31, the pIC50 [8] was 5.46 and the pEC50 [9] was < 4.52. For the same molecule, the pEC50 [10] was < 4.52, the pIC50 [3] was 5.40 and the pIC50 [5] was 5.26. For the same molecule, the pIC50 [6] was 5.89, the pEC50 [11] was < 4.52 and the pEC50 [12] was < 4.52. The Imax [13] was 69.3%.

`CCOC(=O)N1CCC(N2CCC[C@@H](NC(=O)c3cc(Br)cc(Br)c3)C2)CC1` showed an Imax [1] of 0.4% and an IC50 [2] of 3.39 µM.

`CCOC(=O)N1CCC(N2CCC[C@@H](NC(=O)c3cccc(Br)c3)C2)CC1` showed an Imax [13] of 37.4% and a pEC50 [14] of 5.70.

With `Cc1ccccc1CN1CCC(N2CCC(n3c(=O)[nH]c4ccccc43)C(F)C2)CC1` (centres undefined) the Activity [15] was “Active”, the pKi [16] was 5.87 and the inhibition [17] was “Active”. The Imax [1] was 13.6%, the pIC50 [2] was 5.31 and the inhibition [18] was “Active”. The inhibition [19] was “Active”, the pIC50 ([3]; cho) was < 5.00 and the IC50 ([3]; read-out: pIC50 (converted)) was > 10 µM. For the same molecule, the pIC50 [4] was 5.28, the pIC50 ([5]; cho) was < 5.00 and the IC50 ([5]; read-out: pIC50 (converted)) was > 10 µM. For the same molecule, the pIC50 ([6]; cho) was < 5.00, the IC50 [6] was > 10 µM and the Activity [20] was “inactive”.

With `Cc1ccccc1CN1CCC(N2CC3CC(n4c(=O)[nH]c5ccccc54)CC3C2)CC1` (centres undefined) the Imax [1] was -1.07%, the pIC50 [2] was 5.19 and the pIC50 [3] was < 5.00. For the same molecule, the pIC50 [4] was < 5.00, the pIC50 [5] was < 5.00 and the pIC50 [6] was < 5.00. The Activity [20] was “inactive”.

For `CCOC(=O)N1CCC(N[C@H]2CCCN(C(=O)c3ccccc3)C2)CC1`, the Imax [1] was 3%, the pIC50 [2] was 6.56 and the IC50 [2] was 0.479 µM. For the same molecule, the inhibition [21] was “Active”, the inhibition [22] was “Active” and the inhibition [23] was “Active”. The inhibition [24] was “Active”.

— ChEMBL document CHEMBL2311514, “Further exploration of M₁ allosteric agonists: subtle structural changes abolish M₁ allosteric agonism and result in pan-mAChR orthosteric antagonism” (Bioorg Med Chem Lett, 2013)
